Compound activity (PubChem BioAssay)
Rows were chosen to be rich in hits. Some 5.1% of all compounds tested hit in one or more screens of this group.
NF-kB expr up: activators of NF-kB expression in neurons, primary screen, cell-based, HTS | human neuronal cells, NF-kB reporter expression; hits give high values | fold change at 12.5 µM | 190,000 tested, 1.6% active | AID 1239, 2008; in the data active = fold change above about 3.3
STAT1 blocker: STAT1 signaling inhibitors, primary screen, cell-based, HTS, luciferase reporter | NIH 3T3 STAT1-luciferase reporter, IFN-gamma, luminescence | inhibition, % at 5.5 µM | 200,000 tested, 0.35% active | AID 920, 2007;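 active = inhibition above a set limit, the mean inhibition across all tested compounds plus 3 SD, cut at about 34% in these data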;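 also: 0% = IFN-gamma with DMSO and 100% = IFN-gamma with 300 µM nifuroxazide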
APP 5'UTR act: activators of APP 5'UTR luciferase reporter, primary screen, SH-SY5Y cells; SH-SY5Y APP 5'UTR luciferase reporter, luminescence; zero percent = DMSO vehicle wells; activation, % at 2 µM; 190,000 tested, 1% active; AID 1276, 2008;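 active = activation above a set limit, based on mean plus 3 SD of controls, cut at about 140% in these data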
STAT1 activator: STAT1 signaling activators, primary screen, cell-based, HTS, luciferase reporter; NIH 3T3 STAT1-luciferase reporter, IFN-gamma, luminescence; 100% = IFN-gamma alone, no compound; activation (% of control), % at 5.5 µM; 200,000 tested, 2.6% active;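 active = activation above the screen-wide mean activation plus 3 SD, cut at about 130% in these data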;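 also: raw ratio to IFN-gamma control signal so 100% means no change and 0% no light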
STAT3 blocker: IL-6 driven STAT3 reporter inhibitors, primary screen, U3A cells, luciferase, luminescence, MLSCN library; IL-6 STAT3-luciferase reporter; host cell line lacks STAT1; inhibition, % at 5.5 µM; 190,000 tested, 0.89% active; AID 862, 2007;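 active = inhibition above the mean inhibition across all screened compounds plus 3 SD, cut at about 44% in these data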;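 also: 0% = DMSO only wells and 100% = 100 µM nifuroxazide control wells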
STAT3 act: IL-6 driven STAT3 reporter potentiators, primary screen, U3A cells, luciferase, luminescence, MLSCN library | IL-6 STAT3-luciferase reporter; 100% = signal with IL-6 EC80 alone | activation (% of control), % at 5.6 µM | 190,000 tested, 0.91% active;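 active = activation above the screen-wide mean of compound activation plus 3 SD, cut at about 130% in these data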;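 also: 0% = background luminescence of wells with medium and substrate only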
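Material: human U3A cells carrying STAT3-luciferase construct. Measured by: reporter luminescence signal. Timing: compound 1 h, then IL-6 6 h at 37 °C.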
STAT1 activ conf: STAT1 signaling activators, confirmation, cell-based, HTS, luciferase reporter; shares compounds with STAT1 activator; 1,200 tested, 97% active; activation (% of control), % at 5.7 µM; NIH 3T3 STAT1-luciferase reporter, IFN-gamma potentiation, luminescence; 100% = IFN-gamma EC80 alone, no compound;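 active = activation above a set limit carried over from the earlier primary STAT1 screen, cut at about 140% in these data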;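 also: simple ratio to median IFN-gamma plus DMSO wells so 0% means no light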
NFkB act: NF-kB reporter activators, TNF-alpha stimulated, counter-screen for STAT1 activator project, cell-based, HEK293T, luciferase luminescence. shares compounds with STAT1 activator. 100% = TNF-alpha with vehicle only. activation (% of control), % at 5.7 µM. 1,200 tested, 43% active;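 active = activation above the mean of solvent-only control wells plus 3 SD, set per campaign, cut at about 130% in these data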;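 also: TNF-alpha given at a submaximal dose yielding about 80% of full reporter signal; values are well signal over median control so 100% means no change and 0% no light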
STAT3 act 2: STAT3 reporter activation by STAT1 hits, confirmation, counter-screen for STAT1 activator project, U3A cells, luciferase, luminescence; shares compounds with STAT1 activator; IL-6; cells lack STAT1; 100 = IL-6 alone, no compound effect; activation (% of control), % at 5.7 µM; 1,200 tested, 46% active; AID 1316, 2008;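 active = activation above the solvent-only control well mean plus 3 SD, set per plate batch, cut at about 110% in these data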;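 also: 0% = no luminescence and 100% = median IL-6 plus DMSO wells; higher means more STAT3 reporter activation so hits are non-selective activators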
Active calls of the source: *; nt = not tested or not shown.

SMILES	NF-kB expr up	STAT1 blocker	APP 5'UTR act	STAT1 activator	STAT3 blocker	STAT3 act	STAT1 activ conf	NFkB act	STAT3 act 2
COc1ccc2oc(-c3ccco3)cc(=O)c2c1	1.29	-65.1	83.0	160.3*	28.5	81.6	183.1*	122.4	105.4
COc1ccc(C(C)=O)cc1COC(=O)c1cccc(N(C)C)c1	0.84	0.4	27.9	98.5	3.5	102.5	nt	nt	nt
O=C(CN1C(=O)S/C(=C\c2ccccc2)C1=O)NNC(=O)c1ccccc1O	1.13	4.4	-5.5	96.1	-3.8	102.2	nt	nt	nt
COc1ccc(NC(=O)CN(c2ccc(C(C)C)cc2)S(=O)(=O)c2c(C)noc2C)cc1OC	1	7.2	0.5	93.5	13.8	92.9	nt	nt	nt
COCCCN(C(C)=O)c1nc(-c2ccc(OC)cc2)cs1	2.13	-60.9	7.5	155.5*	-4.4	108.6	144.5*	100.3	111.7*
CCCc1nc(SCc2ccccn2)c2c(=O)n(C)c(=O)n(C)c2n1	0.71	-1.8	-4.0	101.6	14.9	91.9	nt	nt	nt
Cc1ccccc1-c1nnc(Cc2ccccc2)o1	2.46	-60.7	71.4	153.6*	6.5	97.7	175.4*	135.3*	108.4
COc1ccc2cc(C(=O)NCCO)sc(=O)c2c1OC	0.98	8.8	4.8	91.9	-1.4	103.3	nt	nt	nt
CC1=CN2C(=N)/C(=C/c3ccco3)C(=O)N=C2S1	7.7*	-118.4	136.4*	206.0*	-20.4	117.7	310.1*	166.6*	119.8*
COc1ccccc1OCCn1c(=O)sc2ccccc21	1.32	-2.5	20.4	102.3	16.7	89.7	nt	nt	nt
COc1ccc(NC(=O)N/C=C/c2ccccc2)cc1	1.16	-61.0	113.2	156.4*	13.0	95.2	168.4*	141.9*	105.4
Cc1nn(C)cc1C(=O)Nc1cc(Oc2ccc(Cl)cc2)cc([N+](=O)[O-])c1	1	5.3	-2.4	95.1	-9.5	106.4	nt	nt	nt
NC(=O)c1cccc(S(=O)(=O)N2CCCCC2)c1	1.04	2.6	5.4	97.6	7.1	96.8	nt	nt	nt
CCCOc1ccc(C(=O)Nc2c[nH]c(=O)[nH]c2=O)cc1	1.04	-6.7	26.3	106.1	4.7	95.5	nt	nt	nt
Cc1cc(C(=O)CN2CCC(C)CC2)c(C)n1-c1ccc(F)cc1	0.74	-62.8	136.0*	157.0*	-7.3	105.8	164.1*	132.2	118.1*
CCN(CC1COc2ccccc2O1)C(=S)Nc1ccc(F)cc1 (stereo not drawn)	0.95	3.8	8.8	96.7	12.8	90.9	nt	nt	nt
CCOCC(=O)Nc1c(C(=O)Nc2ccc3c(c2)OCCO3)oc2ccccc12	1.35	-59.9	129.2	155.4*	7.3	100.3	159.8*	141.5*	102.6
CC(=O)Nc1nc2ccc(C(=O)NC3CCCCC3)cc2s1	1.3	2.0	-2.8	98.2	6.7	96.1	nt	nt	nt
COc1cccc(OCC(=O)NNC(=S)Nc2ccc(Cl)cc2Cl)c1	1.14	-3.9	0.3	101.6	11.4	95.4	nt	nt	nt
Cc1noc(C(=O)Nc2ccc3c(c2)OCO3)c1Cl	2.47	-28.9	43.5	125.9	-5.4	108.9	nt	nt	nt
c1cnc(N2CCN(Cc3c[nH]c4ccccc34)CC2)nc1	1.06	1.7	5.4	98.4	-12.7	116.5	nt	nt	nt
S=C(NCCCN1CCOCC1)Nc1ccc(-c2nc3ccccc3[nH]2)cc1	0.99	-9.1	18.1	105.1	3.8	100.8	nt	nt	nt
O=C(NCCc1ccccc1)c1n[nH]c2ccccc12	3.35*	-74.4	88.0	164.3*	13.2	93.1	183.9*	129.8	103.5
COc1ccc(CCNC(=O)Nc2ccc3c(c2)OCO3)cc1OC	1.11	2.9	10.6	95.4	10.7	95.4	nt	nt	nt
CCCCOC(=O)Nc1ccc2c(C)cc(=O)oc2c1	5.82*	-72.0	137.7*	166.1*	15.1	89.8	196.6*	143.8*	103.7
SMILES	NF-kB expr up	STAT1 blocker	APP 5'UTR act	STAT1 activator	STAT3 blocker	STAT3 act	STAT1 activ conf	NFkB act	STAT3 act 2
COC(=O)CCN(C1CCCCC1)S(=O)(=O)c1ccc(S(=O)(=O)NC2CCCCC2)cc1	0.86	7.5	8.5	93.0	5.3	99.3	nt	nt	nt
Cc1c(C(=O)Nc2ccc(Br)cc2)cnn1C	2.72	-58.5	32.5	151.7*	-13.8	115.6	159.4*	119.6	118.3*
CCOC(=O)c1sc2nc(-c3cccnc3)ccc2c1N	8.16*	-85.3	155.9*	176.3*	10.7	92.8	251.2*	140.5*	114.7*
COc1ccc2oc(C(=O)c3ccccc3)c(N)c2c1	6.13*	-80.7	144.5*	173.6*	11.0	94.2	175.5*	141.5*	106.8
CC(C)(C)C(=O)Nc1nc(-c2ccccc2)ns1	5.91*	-70.7	144.5*	164.9*	10.8	93.5	199.8*	129.0	109.6
CCOc1ccccc1N1CC(O)=C(c2nc3ccccc3s2)C1=N	0.47	-14.6	-91.8	117.7	3.8	98.0	nt	nt	nt
O=C(CSc1nnc2ccccn12)c1ccc2c(c1)OCCO2	3.17	-62.4	123.2	158.1*	-10.2	111.6	186.2*	131.6	130.5*
Cc1ccccc1Nc1nc(N)nc(CSc2ccc(F)cc2)n1	6.03*	-65.1	167.6*	156.1*	4.8	100.8	194.7*	127.4	124.6*
Cc1cc(C(=O)CSc2nc3ccccc3[nH]2)c(C)n1Cc1ccco1	1.11	-72.7	213.6*	164.7*	38.5	67.1	208.7*	113.9	81.5
CN(C)c1ccc(C(=O)OCC(=O)c2cccs2)cc1	5.21*	-79.4	102.7	172.0*	37.2	70.1	214.7*	122.5	104.1
COc1ccc2c(c1OC)C(=O)OC2Nc1nc(-c2cc3ccccc3oc2=O)cs1 (stereo not drawn)	6.67*	-92.0	153.3*	182.4*	24.5	80.3	194.5*	117.2	102.0
CC(C)N(Cc1ccccc1)C(=O)COC(=O)c1ccc2c(c1)OCCO2	0.85	-0.2	3.8	98.5	-3.3	103.7	nt	nt	nt
O=C(N/N=C\c1ccc(CN(Cc2ccc(Cl)cc2)S(=O)(=O)c2ccccc2)o1)C(=O)Nc1ccc(F)cc1	1.08	-7.6	15.8	107.0	17.2	91.2	nt	nt	nt
